This is an account of results in ChEMBL document CHEMBL4130501 (Eur J Med Chem, 2017).

Data set [1] has as its system HT-22. The data set is described as follows: Cytotoxicity in mouse HT22 cells assessed as reduction in cell viability at 30 to 100 uM incubated for 24 hrs by MTT assay. The class given is cell-based. The settings on record: ht-22, 24 h. The essentials:
(§1)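 Mouse HT22 cells were exposed to compounds at 30, 50 and 100 µM for 24 h. Viability was read by colorimetric MTT assay and compared with untreated control cells (n = 3).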

Data set [2] in a line: Antioxidant activity assessed as DPPH radical scavenging activity incubated for 60 mins under dark condition by spectrophotometry. The class given is functional. The method in brief:
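DPPH radical scavenging was measured, and the IC50 was taken as the compound concentration giving 50% scavenging.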
A general note: Loss of DPPH colour is used to gauge radical scavenging.

Data set [3] relates to HT-22. The data set is described as follows: Neuroprotective activity against glutamate-induced cytotoxicity in mouse HT22 cells assessed as increase cell viability at 30 uM pre-incubated for 30 mins before glutamate stimulation for 24 hrs by MTT assay. The class given is functional, cell-based. The essentials: (§2)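 HT22 cells were pretreated for 30 min with compounds at 3, 10 or 30 µM, then exposed to […] glutamate for 24 h. Viability was read by MTT (n = 3) and compared against the glutamate-only group and the control.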
For orientation: Formazan colour is commonly taken as a measure of viable cells.

Data set [4] can be described thus: Metal chelating activity against Cupric ions assessed as induction of isosbestic shift of maximum absorption upon addition of CuCl2 at 10 uM incubated for 30 mins UV-Vis spectrophotometry.
Data set [5] in a line: Permeability at 100 ug/ml incubated for 10 hrs by PAMPA method. The class given is ADME. Particulars: read-out: Peff. The essentials: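 Passive BBB permeation was measured by PAMPA-BBB through an artificial lipid membrane, with Pe given in 10^-6 cm s^-1. Classification: Pe > 4.7 is CNS+, 4.7 to 1.8 is uncertain, and Pe < 1.8 is CNS−.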
(PAMPA measures passive passage across an artificial lipid membrane.)

Data set [6] concerns the target T1, Cholinesterase (Homo sapiens, UniProt P06276). The data set is described as follows: Inhibition of BuChE (unknown origin) at 500 nM pre-incubated for 20 mins before S-Butyrylthiocholine iodide substrate addition by Ellman reagent based spectrophotometry. The essentials:
(§3)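 Cholinesterase inhibition was tested with the compound at 500 nM and reported as percent inhibition, mean ± SEM.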

A short description of data set [7]: Inhibition of AChE (unknown origin) at 500 nM pre-incubated for 20 mins before acetylthiocholine iodide substrate addition by Ellman reagent based spectrophotometry. The settings on record: Homo sapiens. The method in brief: as §3
Data set [8] deals with Amyloid-beta precursor protein (Homo sapiens) (UniProt P05067). The data set is described as follows: Inhibition of self-induced amyloid beta (1 to 42) (unknown origin) aggregation at 10 uM after 24 hrs by thioflavin T-based fluorometric assay relative to control. The essentials:
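Self-mediated Aβ1-42 aggregation was followed by thioflavin-T fluorescence with 10 µM inhibitor present. Percent inhibition was reported as mean ± SEM.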

Data set [9] has as its target T1, Cholinesterase. The data set is described as follows: Inhibition of BuChE (unknown origin) pre-incubated for 20 mins before S-Butyrylthiocholine iodide substrate addition by Ellman reagent based spectrophotometry.
For data set [10], the system named is HT-22. The data set is described as follows: Neuroprotective activity against glutamate-induced cytotoxicity in mouse HT22 cells assessed as increase cell viability at 3 to 30 uM pre-incubated for 30 mins before glutamate stimulation for 24 hrs by MTT assay. The class given is functional, cell-based. The method in brief:
as §2

For data set [11], the system named is HT-22. In words: Cytotoxicity in mouse HT22 cells assessed as reduction in cell viability at 100 uM incubated for 24 hrs by MTT assay. The class given is cell-based. The settings on record: ht-22, 24 h. The essentials:
as §1

In data set [12] the test system is HT-22. The data set is described as follows: Cytotoxicity in mouse HT22 cells assessed as reduction in cell viability at 30 uM incubated for 24 hrs by MTT assay. Particulars: ht-22, 24 h. The class given is cell-based. The method in brief: as §1
The test system of data set [13] is HT-22. In words: Neuroprotective activity against glutamate-induced cytotoxicity in mouse HT22 cells assessed as increase cell viability at 10 uM pre-incubated for 30 mins before glutamate stimulation for 24 hrs by MTT assay. The class given is functional, cell-based. The essentials:
as §2

Each structure is given as a SMILES string. Active and inactive are the calls of the source. The rule behind the calls is not given here. Where only a bound is given, the exact number is not on record here.

Sequence of Amyloid-beta precursor protein (Homo sapiens) (P05067 whole entry): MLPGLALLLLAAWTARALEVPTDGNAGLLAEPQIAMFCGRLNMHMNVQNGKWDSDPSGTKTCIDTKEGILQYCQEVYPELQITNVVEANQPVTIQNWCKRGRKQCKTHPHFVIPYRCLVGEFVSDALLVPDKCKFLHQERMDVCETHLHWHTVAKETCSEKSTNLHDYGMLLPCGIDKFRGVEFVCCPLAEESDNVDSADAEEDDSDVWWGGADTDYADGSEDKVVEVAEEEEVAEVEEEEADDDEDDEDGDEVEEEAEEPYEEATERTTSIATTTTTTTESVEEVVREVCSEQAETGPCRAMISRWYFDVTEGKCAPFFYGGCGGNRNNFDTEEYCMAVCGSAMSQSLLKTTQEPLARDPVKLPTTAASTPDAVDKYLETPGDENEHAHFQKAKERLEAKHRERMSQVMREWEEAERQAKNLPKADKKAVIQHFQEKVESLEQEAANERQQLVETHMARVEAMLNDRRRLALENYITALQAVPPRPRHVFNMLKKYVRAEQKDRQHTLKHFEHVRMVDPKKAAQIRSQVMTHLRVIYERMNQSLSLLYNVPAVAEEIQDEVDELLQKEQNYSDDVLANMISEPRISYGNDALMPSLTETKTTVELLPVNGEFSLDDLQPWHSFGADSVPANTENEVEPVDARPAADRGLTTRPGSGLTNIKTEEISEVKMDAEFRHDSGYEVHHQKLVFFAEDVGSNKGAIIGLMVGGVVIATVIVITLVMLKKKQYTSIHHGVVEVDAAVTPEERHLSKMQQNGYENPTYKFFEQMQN
T1 sequence (P06276 whole entry): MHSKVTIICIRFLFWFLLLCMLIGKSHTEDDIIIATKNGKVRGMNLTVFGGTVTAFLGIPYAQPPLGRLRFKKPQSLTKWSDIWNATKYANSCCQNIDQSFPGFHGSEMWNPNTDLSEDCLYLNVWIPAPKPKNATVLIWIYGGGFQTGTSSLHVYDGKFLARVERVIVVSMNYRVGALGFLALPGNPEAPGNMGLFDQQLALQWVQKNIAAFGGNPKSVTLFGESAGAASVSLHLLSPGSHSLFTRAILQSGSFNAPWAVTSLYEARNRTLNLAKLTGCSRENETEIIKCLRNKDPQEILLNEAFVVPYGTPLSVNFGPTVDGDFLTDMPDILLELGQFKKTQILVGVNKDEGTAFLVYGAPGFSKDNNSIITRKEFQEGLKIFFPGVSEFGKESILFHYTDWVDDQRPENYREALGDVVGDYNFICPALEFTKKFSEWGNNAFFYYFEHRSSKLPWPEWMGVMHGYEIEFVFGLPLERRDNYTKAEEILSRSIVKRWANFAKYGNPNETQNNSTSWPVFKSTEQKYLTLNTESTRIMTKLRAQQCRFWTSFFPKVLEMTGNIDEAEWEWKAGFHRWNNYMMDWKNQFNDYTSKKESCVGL

As for `CCN(C)C(=O)Oc1cccc(NC(=O)CCCCC2CCSS2)c1` (stereo unspecified), the Activity result in [1] is given as “Non-Toxic”. Also, the IC50 (as a rule, the midpoint of a concentration-inhibition curve) amounted to 4.53 µM in [2] and 0.356 µM in data set [9]. Further, the outcome in [3] was inactive. In data set [4], the result was Active. Further, in data set [5], the Papp at 10 h, 100 ug/ml is 10.3 ×10⁻⁶ cm/s. Besides, the inhibition (as a rule, the relative decrease from the control value, in per cent) in [6] was determined as 77.4%; in [7], 0.51%; in data set [8], 46.3%.
Take `CCN(C)C(=O)Oc1cccc(CCNC(=O)c2cc(=O)c3ccccc3o2)c1`: the Activity result in [1] is listed as “Toxic”. The half-maximal inhibitory concentration (IC50) in data set [2] was more than 100 µM; in [9] it was 0.511 µM. In addition, in data set [10], the outcome was inactive. For the same molecule, the inhibition in data set [6] stood at 49.1%; in [7], 22.1%; in data set [8], 67.4%.
Take `CCN(C)C(=O)Oc1cccc(CCNC(=O)CCCCC2CCSS2)c1` (stereo unspecified): the Activity entry in [1] is reported as “Non-Toxic”. The IC50 in [2] was 4.88 µM; in data set [9] it was 0.34 µM. In [3], the outcome was inactive. The Papp at 10 h, 100 ug/ml in data set [5] stood at 12.1 ×10⁻⁶ cm/s. Besides, the inhibition in data set [6] was 76.7%; in data set [7], -1.48%; in data set [8], 49.8%.
Take `CCN(C)C(=O)Oc1cccc(CCNC(=O)c2cc(O)c(O)c(O)c2)c1`: the IC50 in data set [2] was 11.7 µM; in [9], 0.452 µM. For the same molecule, the result in data set [4] was Active. Further, the Activity result in data set [11] is “Toxic”. Moreover, the result in [10] was inactive. The Papp at 10 h, 100 ug/ml in data set [5] is 5.14 ×10⁻⁶ cm/s. Moreover, the figures for the inhibition in data set [6], in data set [7] and in data set [8] were 58.8%, 3.48% and 27.1%, respectively.
Regarding `CCN(C)C(=O)Oc1cccc(NC(=O)c2cc(=O)c3ccccc3o2)c1`, the Activity result in data set [1] is given as “Toxic”. Besides, the IC50 is more than 100 µM in data set [2] and 0.507 µM in [9]. In addition, the result in data set [10] was inactive. Further, the inhibition in [6] was 53.8%; in data set [7], 9.03%; in [8] it was 63.8%.
Take `CCN(C)C(=O)Oc1cccc(CNC(=O)CCCCC2CCSS2)c1` (stereo unspecified): the Activity result in data set [1] is recorded as “Non-Toxic”. Further, the IC50 in data set [2] came to 4.3 µM; in data set [9] it was 0.378 µM. Besides, the outcome in data set [3] was inactive. The result in [4] was Active. Besides, the Papp at 10 h, 100 ug/ml in data set [5] amounted to 27.8 ×10⁻⁶ cm/s. The inhibition in [6] is 77.3%; in data set [7], 3.66%; in data set [8], 51.8%.
For the molecule `CCN(C)C(=O)Oc1cccc(CNC(=O)c2cc(O)c(O)c(O)c2)c1`, in data set [1], the Activity entry is reported as “Non-Toxic”. Also, the IC50 in data set [2] stood at 12.9 µM. Moreover, the result in [3] and in data set [4] was Active. In [5], the Papp at 10 h, 100 ug/ml amounted to 4.86 ×10⁻⁶ cm/s. Moreover, the inhibition is 2.39% in data set [6], 5.53% in data set [7] and 51.8% in data set [8].
As to `CCN(C)C(=O)Oc1cccc([C@H](C)N(C)C)c1` [RIVASTIGMINE], the Papp at 10 h, 100 ug/ml in [5] worked out at 16.3 ×10⁻⁶ cm/s. Moreover, the inhibition in data set [6] was 30.1%; in data set [7] it was 1.92%.
Regarding `CCN(C)C(=O)Oc1cccc(CNC(=O)c2cc(=O)c3ccccc3o2)c1`, the IC50 in [2] is more than 100 µM; in [9], 0.65 µM. In addition, the Activity result in data set [12] is on record as “Toxic”. The result in [13] was Active. Further, the figures for the inhibition in data set [6], in [7] and in data set [8] were 37.1%, 12.7% and 55.2%, respectively.
As for `Cc1c(C)c2c(c(C)c1O)CCC(C)(C(=O)O)O2` (stereo unspecified) [TROLOX], in data set [2], the IC50 is 23.5 µM.
Take `CCN(C)C(=O)Oc1cccc(NC(=O)c2cc(O)c(O)c(O)c2)c1`: the IC50 in [2] is 10.6 µM. Further, the outcome in data set [4] and in [13] was Active. In addition, the Activity result in data set [11] is listed as “Toxic”. Moreover, in [5], the Papp at 10 h, 100 ug/ml was determined as 3.08 ×10⁻⁶ cm/s. For the same molecule, the inhibition in [6] turned out to be 7.98%; in [7], 23.6%; in [8], 47.3%.
